In ChEMBL document CHEMBL1671716, “Antimicrobial susceptibility patterns for recent clinical isolates of anaerobic bacteria in South Korea” (2010):

Columns and labels:
Schaalia meyeri [1] = assay: Antimicrobial activity against Actinomyces meyeri assessed as percent susceptible isolates after 48 hrs by agar dilution method; type: functional
Prevotella buccae [2] = assay: Antimicrobial activity against Prevotella buccae assessed as percent resistant isolates after 48 hrs by agar dilution method; type: functional, Segatella buccae
Summary of the method: (§1)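 CLSI agar dilution on recent Korean clinical anaerobe isolates. Inoculum 10^5 CFU per spot by replicator. Plates incubated in an anaerobic chamber at 37°C for 48 h. For piperacillin plus tazobactam, tazobactam was held constant at 4 μg/ml. Resistance and susceptibility rates derived from MICs.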

Finegoldia magna [3] = assay: Antimicrobial activity against Finegoldia magna assessed as percent resistant isolates after 48 hrs by agar dilution method; type: functional; summary of the method: as §1
Parvimonas micra [4] = assay: Antimicrobial activity against Peptostreptococcus micros after 48 hrs by agar dilution method; type: functional
Summary of the method: (§2)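 CLSI agar dilution (M11-A7); inoculum 10^5 CFU applied by replicator; plates incubated anaerobically 48 h at 37°C. For piperacillin-tazobactam, tazobactam held constant at 4 μg/ml.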

Bacteroides ovatus [5] = assay: Antimicrobial activity against Bacteroides ovatus assessed as percent resistant isolates after 48 hrs by agar dilution method; type: functional; summary of the method: as §1
Phocaeicola vulgatus [6] = assay: Antimicrobial activity against Bacteroides vulgatus assessed as percent susceptible isolates after 48 hrs by agar dilution method; type: functional
[7] = tested on: Peptoniphilus asaccharolyticus; assay: Antimicrobial activity against Peptoniphilus asaccharolyticus assessed as percent resistant isolates after 48 hrs by agar dilution method; type: functional; summary of the method: as §1
Prevotella bivia [8] = assay: Antimicrobial activity against Prevotella bivia assessed as percent susceptible isolates after 48 hrs by agar dilution method; type: functional; summary of the method: as §2
Fusobacterium nucleatum = assay: Antimicrobial activity against Fusobacterium nucleatum after 48 hrs by agar dilution method; type: functional; summary of the method: as §2
Prevotella buccae [9] = assay: Antimicrobial activity against Prevotella buccae after 48 hrs by agar dilution method; type: functional; conditions: Segatella buccae; summary of the method: as §2
Actinomyces naeslundii [10] = assay: Antimicrobial activity against Actinomyces naeslundii assessed as percent susceptible isolates after 48 hrs by agar dilution method; type: functional
[11] = tested on: Parabacteroides distasonis; assay: Antimicrobial activity against Bacteroides distasonis assessed as percent susceptible isolates after 48 hrs by agar dilution method; type: functional
Hoylesella oralis = assay: Antimicrobial activity against Prevotella oralis assessed as percent susceptible isolates after 48 hrs by agar dilution method; type: functional
Summary of the method: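 CLSI agar dilution MIC testing of clinical isolates. 10^5 CFU spotted by replicator, plates incubated 48 h at 37°C in an anaerobic chamber. Susceptibility rates derived from the MICs.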

Schaalia meyeri [12] = assay: Antimicrobial activity against Actinomyces meyeri assessed as percent resistant isolates after 48 hrs by agar dilution method; type: functional; summary of the method: as §1
Prevotella intermedia [13] = assay: Antimicrobial activity against Prevotella intermedia assessed as percent susceptible isolates after 48 hrs by agar dilution method; type: functional; summary of the method: as §2
[14] = tested on: Bacteroides thetaiotaomicron; assay: Antimicrobial activity against Bacteroides thetaiotaomicron assessed as percent susceptible isolates after 48 hrs by agar dilution method; type: functional
Finegoldia magna [15] = assay: Antimicrobial activity against Finegoldia magna assessed as percent susceptible isolates after 48 hrs by agar dilution method; type: functional; summary of the method: as §2
[16] = tested on: Porphyromonas asaccharolytica; assay: Antimicrobial activity against Porphyromonas asaccharolytica after 48 hrs by agar dilution method; type: functional; summary of the method: as §2
Parvimonas micra [17] = assay: Antimicrobial activity against Peptostreptococcus micros assessed as percent susceptible isolates after 48 hrs by agar dilution method; type: functional; summary of the method: as §1
Bacteroides caccae [18] = assay: Antimicrobial activity against Bacteroides caccae assessed as percent susceptible isolates after 48 hrs by agar dilution method; type: functional
[19] = tested on: Parabacteroides distasonis; assay: Antimicrobial activity against Bacteroides distasonis assessed as percent resistant isolates after 48 hrs by agar dilution method; type: functional; summary of the method: as §1
Phocaeicola vulgatus [20] = assay: Antimicrobial activity against Bacteroides vulgatus assessed as percent resistant isolates after 48 hrs by agar dilution method; type: functional; summary of the method: as §1
Schaalia meyeri [21] = assay: Antimicrobial activity against Actinomyces meyeri after 48 hrs by agar dilution method; type: functional
Summary of the method: (§3)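 MICs on clinical anaerobe isolates by the CLSI agar dilution method. Inoculum of 10^5 CFU applied with a Steers replicator. Plates incubated 48 h at 37°C in an anaerobic chamber.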

Schaalia odontolytica [22] = assay: Antimicrobial activity against Actinomyces odontolyticus assessed as percent resistant isolates after 48 hrs by agar dilution method; type: functional; summary of the method: as §1
Finegoldia magna [23] = assay: Antimicrobial activity against Finegoldia magna after 48 hrs by agar dilution method; type: functional; summary of the method: as §2
[24] = tested on: Bacteroides thetaiotaomicron; assay: Antimicrobial activity against Bacteroides thetaiotaomicron after 48 hrs by agar dilution method; type: functional; summary of the method: as §3
Bacteroides caccae [25] = assay: Antimicrobial activity against Bacteroides caccae after 48 hrs by agar dilution method; type: functional; summary of the method: as §3
Actinomyces naeslundii [26] = assay: Antimicrobial activity against Actinomyces naeslundii assessed as percent resistant isolates after 48 hrs by agar dilution method; type: functional; summary of the method: as §1
Fusobacterium necrogenes = assay: Antimicrobial activity against Fusobacterium necrogenes after 48 hrs by agar dilution method; type: functional; summary of the method: as §2
Eubacterium sp. [27] = assay: Antimicrobial activity against Eubacterium sp. after 48 hrs by agar dilution method; type: functional; summary of the method: as §2
Bacteroides fragilis = assay: Antimicrobial activity against Bacteroides fragilis assessed as percent resistant isolates after 48 hrs by agar dilution method; type: functional; summary of the method: as §1
Bacteroides ovatus [28] = assay: Antimicrobial activity against Bacteroides ovatus after 48 hrs by agar dilution method; type: functional; summary of the method: as §3
Actinomyces israelii [29] = assay: Antimicrobial activity against Actinomyces israelii after 48 hrs by agar dilution method; type: functional; summary of the method: as §3
Fusobacterium varium = assay: Antimicrobial activity against Fusobacterium varium after 48 hrs by agar dilution method; type: functional; summary of the method: as §2
Eggerthella lenta [30] = assay: Antimicrobial activity against Eubacterium lentum assessed as percent susceptible isolates after 48 hrs by agar dilution method; type: functional; summary of the method: as §2
Bifidobacterium sp. [31] = assay: Antimicrobial activity against Bifidobacterium sp. assessed as percent susceptible isolates after 48 hrs by agar dilution method; type: functional; summary of the method: as §2
Prevotella bivia [32] = assay: Antimicrobial activity against Prevotella bivia assessed as percent resistant isolates after 48 hrs by agar dilution method; type: functional; summary of the method: as §1
Clostridium perfringens = assay: Antimicrobial activity against Clostridium perfringens assessed as percent susceptible isolates after 48 hrs by agar dilution method; type: functional
Schaalia odontolytica [33] = assay: Antimicrobial activity against Actinomyces odontolyticus after 48 hrs by agar dilution method; type: functional; summary of the method: as §3
Clostridioides difficile = assay: Antimicrobial activity against Clostridium difficile assessed as percent susceptible isolates after 48 hrs by agar dilution method; type: functional
Actinomyces israelii [34] = assay: Antimicrobial activity against Actinomyces israelii assessed as percent susceptible isolates after 48 hrs by agar dilution method; type: functional
[35] = tested on: Peptoniphilus asaccharolyticus; assay: Antimicrobial activity against Peptoniphilus asaccharolyticus after 48 hrs by agar dilution method; type: functional; summary of the method: as §2
Bifidobacterium sp. [36] = assay: Antimicrobial activity against Bifidobacterium sp. assessed as percent resistant isolates after 48 hrs by agar dilution method; type: functional; summary of the method: as §1
[37] = tested on: Bacteroides thetaiotaomicron; assay: Antimicrobial activity against Bacteroides thetaiotaomicron assessed as percent resistant isolates after 48 hrs by agar dilution method; type: functional; summary of the method: as §1
Eggerthella lenta [38] = assay: Antimicrobial activity against Eubacterium lentum assessed as percent resistant isolates after 48 hrs by agar dilution method; type: functional; summary of the method: as §1
Anaerococcus prevotii = assay: Antimicrobial activity against Anaerococcus prevotii assessed as percent susceptible isolates after 48 hrs by agar dilution method; type: functional
Eubacterium sp. [39] = assay: Antimicrobial activity against Eubacterium sp. assessed as percent resistant isolates after 48 hrs by agar dilution method; type: functional; summary of the method: as §1
Prevotella intermedia [40] = assay: Antimicrobial activity against Prevotella intermedia after 48 hrs by agar dilution method; type: functional; summary of the method: as §2

C[C@@H](O)[C@H]1C(=O)N2C(C(=O)O)=C(SCCNC=N)C[C@H]12 [IMIPENEM ANHYDROUS]
0.06 µg/mL: MIC50 (Prevotella buccae [9]) | MIC50 (Schaalia meyeri [21]) | MIC50 (Finegoldia magna [23]) | MIC50 (Eubacterium sp. [27]) | MIC50 (Actinomyces israelii [29]) | MIC50 (Schaalia odontolytica [33]) | MIC90 (Prevotella intermedia [40])
≤ 0.008 µg/mL: MIC50 [35]
58%: Activity (Clostridioides difficile)
100%: Activity (Schaalia meyeri [1]) | Activity (Prevotella bivia [8]) | Activity (Actinomyces naeslundii [10]) | Activity (Hoylesella oralis) | Activity (Prevotella intermedia [13]) | Activity (Finegoldia magna [15]) | Activity (Eggerthella lenta [30]) | Activity (Bifidobacterium sp. [31]) | Activity (Clostridium perfringens) | Activity (Actinomyces israelii [34]) | Activity (Anaerococcus prevotii)
4 µg/mL: MIC90 [24] | MIC90 (Bacteroides caccae [25]) | MIC90 (Bacteroides ovatus [28])
0.5 µg/mL: MIC90 (Prevotella buccae [9]) | MIC90 (Schaalia meyeri [21]) | MIC50 [24] | MIC50 (Bacteroides caccae [25]) | MIC90 (Eubacterium sp. [27]) | MIC50 (Bacteroides ovatus [28]) | MIC90 (Actinomyces israelii [29]) | MIC90 (Schaalia odontolytica [33])
2%: Activity (Bacteroides fragilis)
0.125 µg/mL: MIC50 (Parvimonas micra [4]) | MIC90 (Finegoldia magna [23])
0%: Activity (Prevotella buccae [2]) | Activity (Finegoldia magna [3]) | Activity [7] | Activity (Schaalia meyeri [12]) | Activity (Parvimonas micra [17]) | Activity (Schaalia odontolytica [22]) | Activity (Actinomyces naeslundii [26]) | Activity (Prevotella bivia [32]) | Activity (Bifidobacterium sp. [36]) | Activity (Eggerthella lenta [38]) | Activity (Eubacterium sp. [39])
0.02 µg/mL: MIC (Fusobacterium nucleatum) | MIC [16] | MIC (Fusobacterium necrogenes) | MIC (Fusobacterium varium) | MIC (Prevotella intermedia [40])
95%: Activity (Phocaeicola vulgatus [6]) | Activity [11] | Activity [14] | Activity (Bacteroides caccae [18])
2 µg/mL: MIC90 (Parvimonas micra [4])
0.03 µg/mL: MIC90 [35] | MIC50 (Prevotella intermedia [40])
4%: Activity (Bacteroides ovatus [5]) | Activity [19] | Activity (Phocaeicola vulgatus [20]) | Activity [37]
